The record followed here is paper PMC9635392 (International Journal of Nanomedicine, 2022).

Structures can show the parent of a compound that is named as a salt.

Data set [1] deals with PLC/PRF/5 hepatocellular carcinoma cells. Kind of data set: MTT cytotoxicity assay. Format: cell-based, Human. The essentials:
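PLC/PRF/5 cells grown in DMEM with 10% FBS and penicillin/streptomycin at 37°C, 5% CO2. Seeded at 7×10^3 cells/well in triplicate and left 24 h. Treated 24 h or 48 h with test compound (DMSO stock diluted in DMEM) or nanoparticle formulations (DMEM-suspended, sonicated 10 min). MTT added for 3 h, formazan dissolved in isopropanol, A570 read. Untreated cells set at 100%. IC50 from curve fitting.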
Background: Tetrazolium assays rely on reduction of a dye to a coloured formazan, in cell work by metabolically active cells.

A further data set deals with Swiss albino mice. Description: In vivo biodistribution study. As to conditions: 5 mg/kg intravenously.

Consider `CNC(=O)c1cc(Oc2ccc(NC(=O)Nc3ccc(Cl)c(C(F)(F)F)c3)cc2)ccn1` [SRFT, Sorafenib tosylate], for which, in data set [1] (Homo sapiens, PLC-PRF-5), the half-inhibitory concentration (IC50) (in general, the point on the concentration scale where inhibition reaches its midpoint) lay within 6 to 8 µM. Moreover, the “cytotoxicity” value in data set [1] (PLC/PRF/5, 4–12 µM, 24 h and 48 h) is “concentration-dependent cytotoxicity”. Further, the “sorafenib distribution liver vs kidneys, first hour” value in the data set with Swiss albino mice (1 h) is “accumulated in the kidneys was higher compared to liver”. Besides, the “sorafenib distribution liver vs kidneys at 48 h” value in the data set with Swiss albino mice (48 h) was “in kidneys at 48 h was higher than in the liver”.
